Experimental data taken from ChEMBL document CHEMBL4373711, “Development of 3,5-Dinitrophenyl-Containing 1,2,4-Triazoles and Their Trifluoromethyl Analogues as Highly Efficient Antitubercular Agents Inhibiting Decaprenylphosphoryl-β-d-ribofuranose 2'-Oxidase” (J Med Chem, 2019).
Values after ≈ are worked out from the molar mass of the structure shown.

How the values were obtained:
Format in all cases: functional
Mycobacterium kansasii [1] = experiment: Antimycobacterial activity against Mycobacterium kansasii 6509/96 after 7 days; conditions: 6509/96, 168 h
In short: (§1)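 Microdilution in Šula's semisynthetic medium; compounds in DMSO at 32–0.03 µM. Inoculum from 1.0 McFarland suspension diluted 10-4. […] Isoniazid and rifampicin as reference drugs.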

Mycobacterium kansasii [2] = experiment: Antimycobacterial activity against Mycobacterium kansasii CNCTC My 235/80 after 7 days; conditions: CNCTC My 235/80, 168 h; in short: as §1
Mycobacterium avium [3] = experiment: Antimycobacterial activity against Mycobacterium avium CNCTC My 330/88 after 21 days; conditions: CNCTC My 330/88, 504 h
In short: (§2)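 M. avium was tested by microdilution in Šula's semisynthetic medium, with compounds dissolved in DMSO and serially diluted from 1000 down to 1. Inoculum was a 1.0 McFarland suspension diluted 10-5. Plates were incubated at 37 °C and read at 14 and 21 days. […] Isoniazid and rifampicin served as standards.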

[4] = tested on: Mycobacterium tuberculosis; experiment: Antimycobacterial activity against Mycobacterium tuberculosis H37Rv CNCTC My 331/88 after 21 days; conditions: H37Rv CNCTC My 331/88, 504 h
In short: (§3)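 M. tuberculosis strains (H37Rv and clinical MDR/XDR isolates) tested by microdilution in Šula's semisynthetic medium. Compounds were dissolved in DMSO and tested at 32 to 0.03 µM in twofold steps. Inoculum was a 1.0 McFarland suspension diluted 10-3. Plates were incubated at 37 °C and read at 14 and 21 days.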

Mycobacterium kansasii [5] = experiment: Antimycobacterial activity against Mycobacterium kansasii CNCTC My 235/80 after 14 days; conditions: CNCTC My 235/80, 336 h; in short: as §1
Mycobacterium kansasii [6] = experiment: Antimycobacterial activity against Mycobacterium kansasii CNCTC My 235/80 after 21 days; conditions: CNCTC My 235/80, 504 h; in short: as §1
Mycobacterium kansasii [7] = experiment: Antimycobacterial activity against Mycobacterium kansasii 6509/96 after 21 days; conditions: 6509/96, 504 h; in short: as §1
Mycobacterium avium [8] = experiment: Antimycobacterial activity against Mycobacterium avium CNCTC My 330/88 after 14 days; conditions: CNCTC My 330/88, 336 h; in short: as §2
Mycobacterium kansasii [9] = experiment: Antimycobacterial activity against Mycobacterium kansasii 6509/96 after 14 days; conditions: 6509/96, 336 h; in short: as §1
[10] = tested on: Mycobacterium tuberculosis; experiment: Antimycobacterial activity against Mycobacterium tuberculosis H37Rv CNCTC My 331/88 after 14 days; conditions: H37Rv CNCTC My 331/88, 336 h; in short: as §3

Compound | MIC99 (Mycobacterium kansasii [1]) [µM] | MIC99 (Mycobacterium kansasii [2]) [µM] | MIC99 (Mycobacterium avium [3]) [µM] | MIC99 [4] [µM] | MIC99 (Mycobacterium kansasii [5]) [µM] | MIC99 (Mycobacterium kansasii [6]) [µM] | MIC99 (Mycobacterium kansasii [7]) [µM] | MIC99 (Mycobacterium avium [8]) [µM] | MIC99 (Mycobacterium kansasii [9]) [µM] | MIC99 [10] [µM]
O=[N+]([O-])c1cc(CSc2nnc(-c3ccccc3)n2-c2ccccc2)cc([N+](=O)[O-])c1 | 2 (≈ 0.867 µg/mL) | 2 (≈ 0.867 µg/mL) | > 1000 | 4 (≈ 1.73 µg/mL) | 4 (≈ 1.73 µg/mL) | 8 (≈ 3.47 µg/mL) | 8 (≈ 3.47 µg/mL) | > 1000 | 4 (≈ 1.73 µg/mL) | 4 (≈ 1.73 µg/mL)
O=C(NNC(=S)NCc1ccc(Cl)cc1Cl)c1cc([N+](=O)[O-])cc([N+](=O)[O-])c1 | 16 (≈ 7.11 µg/mL) | 16 (≈ 7.11 µg/mL) | 32 (≈ 14.2 µg/mL) | 8 (≈ 3.55 µg/mL) | 16 (≈ 7.11 µg/mL) | 16 (≈ 7.11 µg/mL) | 16 (≈ 7.11 µg/mL) | 16 (≈ 7.11 µg/mL) | 16 (≈ 7.11 µg/mL) | 8 (≈ 3.55 µg/mL)
O=[N+]([O-])c1cc(Cn2c(SCc3ccc(Cl)cc3)nnc2-c2ccccc2)cc([N+](=O)[O-])c1 | 16 (≈ 7.71 µg/mL) | 4 (≈ 1.93 µg/mL) | 250 (≈ 120 µg/mL) | 16 (≈ 7.71 µg/mL) | 8 (≈ 3.86 µg/mL) | 16 (≈ 7.71 µg/mL) | 32 (≈ 15.4 µg/mL) | 250 (≈ 120 µg/mL) | 32 (≈ 15.4 µg/mL) | 8 (≈ 3.86 µg/mL)
Cc1ccc(-c2nnc(SCc3cc([N+](=O)[O-])cc([N+](=O)[O-])c3)n2Cc2ccccc2)cc1 | 4 (≈ 1.85 µg/mL) | 4 (≈ 1.85 µg/mL) | 250 (≈ 115 µg/mL) | 4 (≈ 1.85 µg/mL) | 4 (≈ 1.85 µg/mL) | 4 (≈ 1.85 µg/mL) | 4 (≈ 1.85 µg/mL) | 250 (≈ 115 µg/mL) | 4 (≈ 1.85 µg/mL) | 4 (≈ 1.85 µg/mL)
CCn1c(SCc2cc([N+](=O)[O-])cc([N+](=O)[O-])c2)nnc1-c1ccccc1 | 2 (≈ 0.771 µg/mL) | 2 (≈ 0.771 µg/mL) | 250 (≈ 96.4 µg/mL) | 4 (≈ 1.54 µg/mL) | 2 (≈ 0.771 µg/mL) | 4 (≈ 1.54 µg/mL) | 4 (≈ 1.54 µg/mL) | 250 (≈ 96.4 µg/mL) | 4 (≈ 1.54 µg/mL) | 2 (≈ 0.771 µg/mL)
O=[N+]([O-])c1cc(CSc2nnc(-c3ccc(Cl)c(Cl)c3)n2Cc2ccccc2)cc([N+](=O)[O-])c1 | 2 (≈ 1.03 µg/mL) | 1 (≈ 0.516 µg/mL) | 250 (≈ 129 µg/mL) | 2 (≈ 1.03 µg/mL) | 2 (≈ 1.03 µg/mL) | 2 (≈ 1.03 µg/mL) | 4 (≈ 2.07 µg/mL) | 250 (≈ 129 µg/mL) | 4 (≈ 2.07 µg/mL) | 2 (≈ 1.03 µg/mL)
O=[N+]([O-])c1cc(CSc2nnc(-c3ccccc3)n2Cc2ccc(Br)cc2)cc([N+](=O)[O-])c1 | 2 (≈ 1.05 µg/mL) | 2 (≈ 1.05 µg/mL) | 250 (≈ 132 µg/mL) | 2 (≈ 1.05 µg/mL) | 4 (≈ 2.11 µg/mL) | 4 (≈ 2.11 µg/mL) | 4 (≈ 2.11 µg/mL) | 250 (≈ 132 µg/mL) | 4 (≈ 2.11 µg/mL) | 2 (≈ 1.05 µg/mL)
O=[N+]([O-])c1cc(CSc2nnc(CCCCCO)n2Cc2ccccc2)cc([N+](=O)[O-])c1 | 16 (≈ 7.32 µg/mL) | 8 (≈ 3.66 µg/mL) | > 1000 | 32 (≈ 14.6 µg/mL) | 16 (≈ 7.32 µg/mL) | 32 (≈ 14.6 µg/mL) | 32 (≈ 14.6 µg/mL) | > 1000 | 32 (≈ 14.6 µg/mL) | 16 (≈ 7.32 µg/mL)
COc1ccc(CSc2nnc(-c3ccccc3)n2Cc2cc([N+](=O)[O-])cc([N+](=O)[O-])c2)cc1 | > 32 | > 32 | 250 (≈ 119 µg/mL) | 16 (≈ 7.64 µg/mL) | > 32 | – | – | 250 (≈ 119 µg/mL) | > 32 | 16 (≈ 7.64 µg/mL)
O=C(NNC(=S)NCc1ccccc1)c1cc([N+](=O)[O-])cc([N+](=O)[O-])c1 | 16 (≈ 6.01 µg/mL) | 32 (≈ 12 µg/mL) | 62 (≈ 23.3 µg/mL) | 8 (≈ 3 µg/mL) | 32 (≈ 12 µg/mL) | 32 (≈ 12 µg/mL) | 16 (≈ 6.01 µg/mL) | 62 (≈ 23.3 µg/mL) | 16 (≈ 6.01 µg/mL) | 8 (≈ 3 µg/mL)
